# In the library only some 3.1% were active in any assay of this set; here they are far more common.
# NadD block = blocks S. aureus nicotinate mononucleotide adenylyltransferase; 0.78% of 360,000 active; AID 602399; inhibition, % at 20 µM; purified NadD enzyme, colorimetric absorbance read-out; in the data active = inhibition above about 26%
# PP5 inh = blocks human protein phosphatase 5 activity; P53041; purified PP5c, OMFP substrate fluorescence; inhibition, % at 6.7 µM; 0.18% of 320,000 active; AID 1987;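 active = inhibition above the campaign's mean inhibition across all tested compounds plus 3 SD, cut at about 9.5% in these data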
# Target sequence (P53041 whole entry, looked up): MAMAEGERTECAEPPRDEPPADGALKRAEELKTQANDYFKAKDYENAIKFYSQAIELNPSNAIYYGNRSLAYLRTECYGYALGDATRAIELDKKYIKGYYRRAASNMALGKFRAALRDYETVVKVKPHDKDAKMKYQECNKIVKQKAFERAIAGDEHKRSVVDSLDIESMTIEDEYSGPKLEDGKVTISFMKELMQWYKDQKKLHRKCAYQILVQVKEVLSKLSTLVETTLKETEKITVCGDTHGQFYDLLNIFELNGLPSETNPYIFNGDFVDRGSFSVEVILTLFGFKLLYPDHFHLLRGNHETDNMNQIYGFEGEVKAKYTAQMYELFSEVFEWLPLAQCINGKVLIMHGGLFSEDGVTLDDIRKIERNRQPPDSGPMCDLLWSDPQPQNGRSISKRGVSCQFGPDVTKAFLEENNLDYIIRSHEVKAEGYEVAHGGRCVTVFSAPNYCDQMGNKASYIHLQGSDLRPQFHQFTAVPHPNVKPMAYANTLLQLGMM
# Myeloid diff 2 = compounds promoting myeloid differentiation. calls only at 10 µM. ER-HoxA9 myeloid progenitors, lysozyme-GFP differentiation, flow cytometry. 1% of 360,000 active;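 active = normalized GFP-positive differentiation at or above the plate's own cutoff, the solvent-only control mean plus 3 SD; inconclusive = no clear call, values can overlap the other calls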;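 also: cells exposed to compound for four days before flow analysis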
# Fh CTSL1 inh = counter-screen for PFM18AAP inhibitors: inhibitors of F. hepatica cathepsin L1. recombinant F. hepatica cathepsin L1, Z-Leu-Arg-MCA fluorescence. inhibition, % at 5.96 µM. 0.49% of 300,000 active;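 active = inhibition above the mean of all tested compounds plus 3 SD, set per screening campaign, cut at about 17% in these data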
# core dimer inh = HCV core protein dimerization inhibition; TR-FRET GST/Flag-core106 dimerization, 1536-well; inhibition, % at 5 µM; 0.33% of 300,000 active; AID 1899;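 active = inhibition above the mean of all tested compounds plus 3 SD, set per screening campaign, cut at about 45% in these data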
#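 Assay system: tagged HCV core106 pair (GST and Flag); medium: KF-containing HEPES buffer, pH 7.45, DTT, CHAPS, BSA; also added: Eu donor and XL665 acceptor anti-tag antibodies; dosing: 5 µM single dose; timing: compound-protein-antibody incubation 4 h at 22.5 °C; signal: TR-FRET 671 and 617 nm emission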
# PP1 inh = PP1-alpha (human) inhibition in PP5 counter-screen | P62136 | 0.9% of 320,000 active | purified PP1alpha, OMFP fluorescence | inhibition, % at 6.7 µM | AID 2235;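 active = inhibition above the mean inhibition of all tested compounds plus 3 SD, computed separately for each screening campaign, cut at about 15% in these data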
# A number is an active result; - = inactive; ? = inconclusive; . = no result given; + = active, no number.
SMILES,NadD block,PP5 inh,Myeloid diff 2,Fh CTSL1 inh,core dimer inh,PP1 inh
C/C(Cl)=C\Cn1c(NCCc2ccccc2)nc2c1c(=O)n(C)c(=O)n2C,-,-,+,-,-,-
COc1ccc(NC(=O)CCNS(=O)(=O)c2ccc3c(c2)c(=O)n(C)c(=O)n3C)c(OC)c1,-,-,+,-,-,-
O=C(CN(Cc1ccc(F)cc1)C(=O)CCC(=O)Nc1nccs1)NCC1CCCO1 (centres undefined),-,-,+,-,-,-
CSc1nc(-c2ccco2)cc(C(F)(F)F)c1C#N,-,-,-,-,-,-
CCn1c(=NC(=O)CS(=O)(=O)c2ccc(F)cc2)sc2cccc(OC)c21,-,-,+,-,-,-
O=S(=O)(Nc1ccc(Br)cc1)c1cccc(NS(=O)(=O)c2cccs2)c1,-,.,-,.,.,.
C=CCN(CC=C)Cc1c(C)[nH]c2ccc(C(=O)OCC)cc2c1=O,-,-,-,20.1,-,-
Fc1ccc(CN2CCN(C(c3ccccc3)c3ccccc3)CC2)cc1,-,-,-,-,-,16
COc1ccc(NC(=O)Nc2ccc3c(c2)C(=O)N([C@H](C)CO)C[C@H](C)[C@@H](CN(C)Cc2ccc(Cl)c(Cl)c2)OCCCC[C@@H](C)O3)cc1,40,.,-,.,.,.
C=CC(=O)N1CCCC(Nc2nc(Nc3ccc(N(C)C(=O)CC)cc3C)nc3nc[nH]c23)C1 (centres undefined),-,.,-,.,.,.
O=c1cc(N2CCN(c3ccccc3Cl)CC2)[nH]c(=O)n1Cc1ccc(F)cc1,-,-,?,-,-,-
N#CCC(=O)Nc1ccc(C(=O)OCc2ccccc2Oc2ccccc2)cc1,-,-,+,-,-,-
CC1CCc2c(sc(NC(=O)c3c([N+](=O)[O-])cnn3C)c2C(N)=O)C1 (centres undefined),-,.,.,.,.,.
CCCCC1(c2ccc(F)cc2)NC(=O)N(CC(=O)Nc2ccc(N3CCOCC3)cc2)C1=O (centres undefined),-,.,-,.,.,.
COc1ccc(-c2cc(C(=O)N3CC4(C)CC3CC(C)(C)C4)no2)cc1OC (centres undefined),-,-,-,17,-,-
Cc1ccc(C2=NOC(=O)/C2=C\C=C\c2ccccc2)cc1,26,.,-,.,.,.
O=C1NC(=S)N/C1=C/c1cccn1-c1ccc([N+](=O)[O-])cc1,-,-,-,-,59,-
O=C(CN1CCN(S(=O)(=O)c2ccccc2)CC1)N1CCc2ccccc21,-,-,-,.,.,-
Cc1ccc(C(=O)CCS(=O)(=O)c2ccc(F)cc2)cc1,-,-,-,29.8,-,-
Cc1cc(C)nc(NC2=NCC(=O)N2c2ccc(F)c(Cl)c2)n1,-,-,-,-,-,-
CC(=O)N(CCC(c1ccco1)C(C)C)Cc1ccc(OC(C)C)cc1 (centres undefined),-,-,-,17.2,-,-
Cc1cccc(NC(=O)CN2C(=O)N/C(=C/c3cc(C)n(C(C)C)c3C)C2=O)c1,34.1,-,-,-,-,-
O=C(COC(=O)c1ccco1)Nc1nc2c(F)c(F)c(F)cc2s1,-,-,-,-,-,-
COc1ccc(OC)c(N=c2oc3cc(O)ccc3cc2C(N)=O)c1,-,-,?,-,-,-
CCOC(=O)c1c(N)sc2c1CCC1C(=O)N(C3CCCCC3)C(=O)C21 (centres undefined),-,-,-,-,-,15.3
SMILES,NadD block,PP5 inh,Myeloid diff 2,Fh CTSL1 inh,core dimer inh,PP1 inh
Cc1ccc(NC(=O)c2ccc(COc3ccccc3[N+](=O)[O-])o2)nc1,-,-,+,.,.,-
CCOC(=O)c1c(NC(=O)Cc2ccccc2)sc2c1CC(C)(C)NC2(C)C,-,-,?,-,-,-
CC(=O)C1CCC2C3CC(O)C4=CC(=O)CCC4(C)C3C(=O)CC12C (centres undefined),-,.,+,.,.,.
O=c1cc(O)n(Cc2ccc(F)cc2)c(=O)[nH]1,-,.,-,.,.,.
CC(=O)n1cc(C2CC(=O)OC3=C2CC(=O)C(C)(C)C3)c2ccccc21 (centres undefined),-,.,-,.,.,.
O=c1cc(O)nc(SC23CC4CC(CC(C4)C2)C3)[nH]1,-,-,-,-,-,16
COc1ccc(C(=O)Nc2cccc(NC(C)=O)c2)cc1OC,-,-,+,-,-,-
CCN1C(c2ccccc2)=C(c2ccccc2)S/C1=C/C=C1\SC(=S)N(C)C1=O,-,.,+,.,.,.
CN(Cc1ccccc1)C(=O)c1ccc(NC(=O)Cc2cccc(NC(=O)C3CCCN(C(=O)C4CCCC4)C3)c2)cc1 (centres undefined),-,-,-,.,.,-
C/C(=N\Nc1ccc(C(=O)c2c(C)cc3ccccn23)cc1[N+](=O)[O-])c1ccc(O)cc1,36,-,-,-,-,-
O=C(/C=C/c1ccco1)NC1CCCC1,-,-,-,59,-,-
C#CCOCCOCCOCCNc1nc(N2CCN(C(=O)CCCCCCCCCCNC(=O)[C@H](CCCCN)n3cc(C[C@@H](C)CC)nn3)CC2)nc(N2CCN(C(=O)CCCCCCCCCCNC(=O)[C@H](CCCN=C(N)N)n3cc(C[C@@H](C)CC)nn3)CC2)n1,64.3,-,-,-,-,67.5
O=C(CCl)NN=C(c1ccccc1)c1ccccc1,-,-,-,37.4,-,-
Cc1ccc(NC(=O)CSc2nnnn2C)cc1S(=O)(=O)N1CCCCC1,-,.,-,.,.,.
Cc1ccc(C(=O)Nc2nc(-c3ccc([N+](=O)[O-])cc3)cs2)o1,-,-,-,-,52,-
CCN(CC)C(=O)Cn1c(C)c(/C=C/c2cc[n+](C)cc2)c2ccccc21,-,-,+,-,-,-
O=[N+]([O-])c1ccc(-n2nnnc2-c2ccccc2)cc1,-,-,-,-,-,-
COc1ccc(CCC(=O)NC2CCC(C)CC2)cc1 (centres undefined),-,-,+,-,-,-
O=[N+]([O-])c1ccc(Nc2ccccc2O)c([N+](=O)[O-])c1,-,.,+,.,.,.
Cc1c(CCOC(=O)CC23CC4CC(CC(C)(C4)C2)C3)sc[n+]1CC(=O)c1ccccc1,-,-,-,-,-,-
CC1(C(=O)Nc2ccc3c(c2)OCO3)CCN1C(=O)CCc1cccs1 (centres undefined),-,.,-,.,.,.
CCOC(=O)C(Cc1ccc(NC(=O)/C(=C/c2ccccc2)NC(=O)c2ccccc2)cc1)N1C(=O)c2ccccc2C1=O (centres undefined),-,-,-,-,58,-
COc1ccccc1N=Nc1c(O)[nH]c2ccc(Br)cc12,-,-,+,-,-,-
CC(/C=N/NC(=O)CSc1nnc(SCc2ccccc2)s1)=C\c1ccco1,-,-,-,-,48,-
COc1ccc(/C=C/C(=O)NCCCN2CCCC2)cc1,-,-,-,-,-,-
C[C@]12CCC(=O)C[C@@H]1CC[C@@H]1[C@@H]2CC[C@]2(C)C=CC[C@@H]12,-,-,-,-,-,-
O=[N+]([O-])c1ccc(N2N=C(c3ccccc3)CC2c2ccccc2O)cc1 (centres undefined),-,.,+,.,.,.
COc1ccc(CCN(C(=O)c2snc(C(N)=O)c2N)C(C)C(=O)NC2CCCCC2)cc1OC (centres undefined),-,-,-,-,-,-
O=C(CCC1CCCCC1)Nc1cccc(C(=O)Nc2ccc(C(=O)O)cc2)c1,-,-,-,-,-,-
CCOC(=O)CC1C(=O)NCCN1c1nc2ccc(C)cn2c(=O)c1/C=C1\SC(=S)N(CC(C)C)C1=O (centres undefined),-,-,+,-,-,-
